Assay results as given in ChEMBL document CHEMBL4825663 (J Med Chem, 2021).
Values belong to the compound of their own block, whether it stands above or below them.

Assays:
[1] = target: T1, Solute carrier family 22 member 6 (Homo sapiens, UniProt Q4U2R8); assay: Inhibition of human OAT1 assessed as reduction in intracellular probe substrate accumulation upto 100 uM by microplate scintillation counter analysis relative to control; assay type: cell-based
T1 sequence (Q4U2R8 whole entry): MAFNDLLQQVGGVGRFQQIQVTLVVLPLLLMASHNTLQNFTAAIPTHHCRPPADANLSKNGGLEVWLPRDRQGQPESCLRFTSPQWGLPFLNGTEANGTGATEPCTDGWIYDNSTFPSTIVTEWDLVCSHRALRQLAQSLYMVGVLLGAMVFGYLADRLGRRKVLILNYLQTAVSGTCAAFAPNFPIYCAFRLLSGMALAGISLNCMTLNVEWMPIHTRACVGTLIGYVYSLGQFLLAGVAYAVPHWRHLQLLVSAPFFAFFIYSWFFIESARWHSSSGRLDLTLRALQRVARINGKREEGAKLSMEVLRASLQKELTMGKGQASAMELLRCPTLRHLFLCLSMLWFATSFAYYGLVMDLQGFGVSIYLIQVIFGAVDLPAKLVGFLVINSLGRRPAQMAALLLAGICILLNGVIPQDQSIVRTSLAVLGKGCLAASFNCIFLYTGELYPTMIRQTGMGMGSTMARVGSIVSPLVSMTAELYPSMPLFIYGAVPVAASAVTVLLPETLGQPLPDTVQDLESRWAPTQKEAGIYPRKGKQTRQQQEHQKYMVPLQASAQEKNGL
Summary of the method: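 Cellular uptake-inhibition assays used Chinese hamster ovary, HEK293 or MDCKII cells stably expressing the respective human SLC transporter, run alongside the corresponding control cells. Inhibitor was tested at concentrations up to 100 μM.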

[2] = Toxicity in Sprague-Dawley rat assessed as histiocytosis in lymph nodes at 10 to 50 mg/kg, po and measured after 4 to 13 weeks; assay type: organism-based, Lymph node; conditions: in vivo, dose lower 10 mg/kg, time lower 4 weeks, dose upper 50 mg/kg, time upper 13 weeks
[3] = Toxicity in Beagle dog assessed as enlargement of lymph nodes at >= 100 mg/kg, po and measured after 13 weeks; assay type: organism-based, Canis lupus familiaris; conditions: in vivo, 2184 h
[4] = Cmax in human at 900 mg, po administered as single dose; assay type: ADME, organism-based; set-up: route oral, dose 900 mg; conditions: in vivo
[5] = Drug distribution in Beagle dog bile; assay type: ADME, tissue-based, Canis lupus familiaris; conditions: in vivo
[6] = Cmax in Beagle dog at 10 mg/kg, po measured upto 48 hrs by LC-MS/MS analysis; conditions: in vivo
[7] = Tmax in Sprague-Dawley rat at 10 mg/kg, po measured upto 48 hrs by LC-MS/MS analysis; conditions: in vivo
[8] = Tmax in Sprague-Dawley rat at 20 mg/kg, po measured upto 24 hrs in presence of 10 mg/kg encequidar by LC-MS/MS analysis; assay type: ADME, organism-based; conditions: in vivo
[9] = Volume of distribution in Sprague-Dawley rat at 6 mg/kg, iv measured upto 24 hrs by LC-MS/MS analysis; assay type: ADME, organism-based; conditions: in vivo
[10] = Half life in Sprague-Dawley rat at 20 mg/kg, po measured upto 24 hrs by LC-MS/MS analysis; conditions: in vivo
[11] = Half life in Sprague-Dawley rat at 6 mg/kg, iv measured upto 24 hrs by LC-MS/MS analysis; conditions: in vivo
[12] = AUClast in Sprague-Dawley rat at 6 mg/kg, iv measured upto 24 hrs by LC-MS/MS analysis; assay type: ADME, organism-based; set-up: route intravenous, dose 6 mg/kg, time <=24; conditions: in vivo
[13] = AUClast in Sprague-Dawley rat at 20 mg/kg, po measured upto 24 hrs in presence of 10 mg/kg encequidar by LC-MS/MS analysis; assay type: ADME, organism-based; set-up: route oral, dose 20 mg/kg, time <=24; conditions: in vivo
[14] = Oral bioavailability in Sprague-Dawley rat at 20 mg/kg measured upto 24 hrs in presence of 10 mg/kg encequidar by LC-MS/MS analysis; assay type: ADME, organism-based; conditions: in vivo
[15] = Drug accumulation in Sprague-Dawley rat plasma at 20 mg/kg, po administered once per week for 4 weeks in presence of 10 mg/kg encequidar by LC-MS/MS analysis; assay type: ADME, organism-based; conditions: in vivo, 672 h
[16] = Drug accumulation in Beagle dog plasma at 6 mg/kg, po administered once per week for 4 weeks in presence of 3 mg/kg encequidar by LC-MS/MS analysis; assay type: ADME, organism-based, Canis lupus familiaris; conditions: in vivo, 672 h
[17] = Drug distribution in Sprague-Dawley rat liver at 20 mg/kg, po measured upto 168 hrs in presence of 10 mg/kg encequidar by LC-MS/MS analysis; assay type: ADME, organism-based; conditions: in vivo
[18] = Drug distribution in Sprague-Dawley rat intestine at 20 mg/kg, po measured upto 168 hrs in presence of 10 mg/kg encequidar by LC-MS/MS analysis; assay type: ADME, organism-based; conditions: in vivo
[19] = Ratio of drug concentration in BALB/c mouse kidney to plasma at 20 mg/kg, po measured upto 24 hrs in presence of 10 mg/kg encequidar by LC-MS/MS analysis; assay type: ADME, organism-based
[20] = Ratio of drug concentration in BALB/c mouse lung to plasma at 20 mg/kg, po measured upto 24 hrs in presence of 10 mg/kg encequidar by LC-MS/MS analysis; assay type: ADME, organism-based
HT-29 = assay: Antitumor activity against human HT-29 cells xenografted in athymic nude mouse assessed as reduction in tumor growth at 40 mg/kg, po in presence of 20 mg/kg encequidar; assay type: functional; set-up: scale not given: the % may be the effect or the level left
MDA-MB-231 [21] = assay: (§1) Antitumor activity against human MDA-MB-231 cells xenografted in athymic nude mouse assessed as reduction in median number of days for tumor to reach two tumor mass doubling at 12 mg/kg, iv administered every other day for 4 doses and monitored for 70 to 82 days (reference value: 13.1 day); assay type: functional; conditions: time 70-82 day
MDA-MB-231 [22] = assay: Antitumor activity against human MDA-MB-231 cells xenografted in athymic nude mouse assessed as reduction in median number of days for tumor to reach two tumor mass doubling at 18 mg/kg, iv administered every other day for 4 doses and monitored for 70 to 82 days (reference value: 13.1 day); assay type: functional; conditions: time 70-82 day
MDA-MB-231 [23] = assay: as §1, with “at 30” for “at 12”, “mg/kg, po” for “mg/kg, iv”, “doses in presence of 12 mg/kg encequidar” for “doses”; assay type: functional; conditions: time 70-82 day
[24] = Toxicity in athymic nude mouse xenografted with human MDA-MB-231 cells assessed as reduction in body weight at 40 mg/kg, po administered every other day for 4 doses in presence of 16 mg/kg encequidar and monitored for 70 to 82 days; assay type: organism-based; set-up: scale not given: the % may be the effect or the level left; conditions: in vivo, time 70-82 day
Summary of the method: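 Female athymic NCr-nu mice (n = 10/group) bearing subcutaneous MDA-MB-231 xenografts were treated from day 8. […] Individual body weights were monitored for 82 days after implantation.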

[25] = Neurotoxicity in Sprague-Dawley rat assessed as reduction in nociceptive threshold at 6 mg/kg, iv measured after day 5, 7, 11 and 14; assay type: toxicity, organism-based; conditions: in vivo
Summary of the method: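 Healthy rats received IV paclitaxel (Taxol) at 0 (vehicle), 3 or 6 mg/kg, four times at 2-day intervals (cumulative 12 or 24 mg/kg), n = 5/group. Paw pressure threshold (mmHg to elicit response, back paws) was measured by Randall–Selitto test. Data were analysed by one-way ANOVA, then Dunnett's test versus control.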

- inhibition (INH) [1]: < 50%
- Cmax [4]: 6.6 ng/mL
- Drug uptake [5]: Active
- Cmax [6]: 26.6 ng/mL
- Tmax [7]: 8 h
SMILES: COc1cc2c(cc1OC)CN(CCc1ccc(-n3nnc(-c4cc(OC)c(OC)cc4NC(=O)c4cc(=O)c5ccccc5o4)n3)cc1)CC2
- Activity [2]: Toxic
- Activity [3]: Toxic

SMILES: CC(=O)O[C@H]1C(=O)[C@@]2(C)[C@H]([C@H](OC(=O)c3ccccc3)[C@]3(O)C[C@H](OC(=O)[C@H](O)[C@@H](NC(=O)c4ccccc4)c4ccccc4)C(C)=C1C3(C)C)[C@]1(OC(C)=O)CO[C@@H]1C[C@@H]2O [PACLITAXEL]
- Tmax [8]: 1 h
- Vd [9]: 23.6 L/kg
- half-life at 24 h [10]: 480 min
- half-life at 24 h [11]: 462 min
- AUC(0-t) at 24 h [12]: 2730 ng·h/mL
- AUC(0-t) at 24 h [13]: 3760 ng·h/mL
- bioavailability [14]: 41.3%
- Drug uptake [15]: Not Active
- Drug uptake [16]: Not Active
- Drug uptake [17]: Active
- Drug uptake [18]: Active
- Kp at 24 h [19]: > 1
- Kp at 24 h [20]: > 1
- Activity (HT-29): 94%
- Time (MDA-MB-231 [21]): 26.1 days
- Time (MDA-MB-231 [22]): >69 days
- Time (MDA-MB-231 [23]): >69 days
- Activity [24]: 5%
- Activity [25]: Toxic
